PMC8942377 (Science Advances, 2022)
Where no end group is shown, it is not given here.

What was measured:
SST1–5 = conditions: cited from earlier work
mice = test: Tail flick test; format: in vivo, mouse; conditions: intrathecal, 1 mg/kg, positive control
Method in brief: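 Mice lightly sedated with 2% isoflurane, then given one intrathecal lumbar-puncture injection (5 μl) of saline, morphine 1 mg/kg, or test compound 0.025–0.75 mg/kg. Distal two-thirds of tail dipped in 52°C water; latency to withdrawal timed by chronometer. Result taken as mean tail flick latency.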

[1] = following intravenous infusion; cited from earlier work

urotensin-II (ETPDCFWKYCV; ends and bridges not checked; cysteine pairing not given here; UniProt O95399 114-124, looked up) [UII]
activity at SST1–5 (SST1–5): low activity

CN1CC[C@]23c4c5ccc(O)c4O[C@H]2[C@@H](O)C=C[C@H]3[C@H]1C5 [Morphine]
tail flick antinociception (mice): robust antinociception

octreotide
SS receptor subtype selectivity (SST1–5): preferentially activated SST2 over SST3 and SST5 and displayed little to no activity on SST1 or SST4 | in vivo half-life [1]: 1.5 h
